≈ marks a conversion by molar mass, not a printed value.
Experiments:
[1] = system: Mycolicibacterium smegmatis; test: Antimycobacterial activity against Mycobacterium smegmatis MC2 155 ATCC 19420 after 7 days by resazurin assay; assay type: functional; details: MC2 155 ATCC 19420, 168 h
Outline: (§1)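 Broth microdilution resazurin assay. Culture diluted to McFarland 2 standard in the same medium and added to fresh medium. Test compounds from 2 mg/mL DMF stocks, first tested at 1, 10 and 100, then at 0.3125–5; DMF-only controls. Incubated 37 °C for 7 days, then 0.01% resazurin added. Blue-to-pink change scored; MIC taken as lowest concentration preventing the colour change.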

[2] = system: Mycobacterium tuberculosis; test: Antimycobacterial activity against Mycobacterium tuberculosis H37Rv ATCC 27294 after 7 days by resazurin assay; assay type: functional; details: H37Rv ATCC 27294, 168 h; outline: as §1
Mycobacterium = test: Inhibition of Mycobacterium membrane bound ATP synthase; set-up: concentration or dose not given beside the values; details: concentration not given here
[3] = system: Mycolicibacterium fortuitum; test: Antimycobacterial activity against Mycobacterium fortuitum ATCC 19542 after 7 days by resazurin assay; assay type: functional; details: ATCC 19542, 168 h
Outline: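 M. fortuitum ATCC 19542 culture diluted to McFarland 2 standard in medium and dispensed into 96-well plates. Compounds came from 2 mg/mL DMF stocks and were screened at 1, 10 and 100, then retested at […]. Controls received DMF alone. After 7 days at 37 °C, 0.01% resazurin was added and colour read after 1 h at 37 °C. MIC was the level keeping the dye blue.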

Vero = test: Cytotoxicity against african green monkey Vero cells after 72 hrs by MTT assay; assay type: cell-based; details: Chlorocebus sabaeus
Outline: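 Cells were exposed for 72 h, then viability was read as cellular conversion of MTT to formazan with a non-radioactive cell proliferation kit.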

Row | SMILES | MIC [1] | MIC [2] | inhibition (Mycobacterium) | MIC [3] | IC50 (Vero)
1 | CSc1ccccc1/C=N/NC(=O)c1cnc2c(C(F)(F)F)cccc2c1N[C@@H](CSc1ccccc1)CC(=O)N(C)C | > 100 µg/mL | > 100 µg/mL | 0% | > 100 µg/mL | 
2 | CN(C)C(=O)C[C@H](CSc1ccccc1)Nc1c(C(=O)N/N=C/c2ccc(F)cc2)cnc2c(C(F)(F)F)cccc12 | > 100 µg/mL | 5 µg/mL (≈ 8.37 µM) | 90% | 10 µg/mL (≈ 16.7 µM) | > 62.5 µg/mL
3 | NNC(=O)c1ccncc1 [ISONIAZID] | 50 µg/mL (≈ 365 µM) | 1 µg/mL (≈ 7.29 µM) | > 95% | 12.5 µg/mL (≈ 91.1 µM) | > 62.5 µg/mL
4 | CN(C)C(=O)C[C@H](CSc1ccccc1)Nc1c(C(=O)N/N=C/c2cc(F)ccc2O)cnc2c(C(F)(F)F)cccc12 | > 100 µg/mL | 10 µg/mL (≈ 16.3 µM) | 0% | > 100 µg/mL | 
5 | CSCC/C=N/NC(=O)c1cnc2ccc(F)cc2c1N[C@@H](CSc1ccccc1)CC(=O)N(C)C | > 100 µg/mL | > 100 µg/mL | 0% | > 100 µg/mL | 
6 | CN(C)C(=O)C[C@H](CSc1ccccc1)Nc1c(C(=O)N/N=C/c2ccc(Br)s2)cnc2ccc(F)cc12 | > 100 µg/mL | > 100 µg/mL | 0% | > 100 µg/mL | 
7 | CN(C)C(=O)C[C@H](CSc1ccccc1)Nc1c(C(=O)N/N=C/c2cccnc2)cnc2ccc(F)cc12 | > 100 µg/mL | 5 µg/mL (≈ 9.42 µM) | 90% | 10 µg/mL (≈ 18.8 µM) | > 62.5 µg/mL
8 | COc1ccc(/C=N/NC(=O)c2cnc3c(C(F)(F)F)cccc3c2N[C@@H](CSc2ccccc2)CC(=O)N(C)C)c(F)c1 | > 100 µg/mL | 10 µg/mL (≈ 15.9 µM) | 90% | > 100 µg/mL | 
9 | CN(C)C(=O)C[C@H](CSc1ccccc1)Nc1c(C(=O)N/N=C/c2cc(F)ccc2O)cnc2ccc(F)cc12 | > 100 µg/mL | 10 µg/mL (≈ 17.7 µM) | 0% | > 100 µg/mL | 
10 | COc1ccc(/C=N/NC(=O)c2cnc3ccc(F)cc3c2N[C@@H](CSc2ccccc2)CC(=O)N(C)C)cc1O | > 100 µg/mL | 5 µg/mL (≈ 8.69 µM) | 90% | 5 µg/mL (≈ 8.69 µM) | > 62.5 µg/mL
11 | COc1ccc(/C=N/NC(=O)c2cnc3c(C(F)(F)F)cccc3c2N[C@@H](CSc2ccccc2)CC(=O)N(C)C)cc1 | > 100 µg/mL | > 100 µg/mL | 0% | > 100 µg/mL | 
12 | COc1ccc(/C=N/NC(=O)c2cnc3ccc(F)cc3c2N[C@@H](CSc2ccccc2)CC(=O)N(C)C)cc1 | > 100 µg/mL | 10 µg/mL (≈ 17.9 µM) | 0% | > 100 µg/mL | 
13 | CN(C)C(=O)C[C@H](CSc1ccccc1)Nc1c(C(=O)N/N=C/c2cccnc2)cnc2c(C(F)(F)F)cccc12 | 2.5 µg/mL (≈ 4.31 µM) | 0.625 µg/mL (≈ 1.08 µM) | > 95% | 1 µg/mL (≈ 1.72 µM) | > 62.5 µg/mL
14 | CN(C)C(=O)C[C@H](CSc1ccccc1)Nc1c(C(=O)N/N=C/c2cccc(OC(F)(F)C(F)F)c2)cnc2c(C(F)(F)F)cccc12 | 5 µg/mL (≈ 7.19 µM) | 1 µg/mL (≈ 1.44 µM) | > 95% | 2.5 µg/mL (≈ 3.59 µM) | > 62.5 µg/mL
15 | CCCCCCCC/C=N/NC(=O)c1cnc2c(C(F)(F)F)cccc2c1N[C@@H](CSc1ccccc1)CC(=O)N(C)C | 10 µg/mL (≈ 16.2 µM) | 1 µg/mL (≈ 1.62 µM) | > 95% | 5 µg/mL (≈ 8.12 µM) | > 62.5 µg/mL
16 | CCCCCCCC/C=N/NC(=O)c1cnc2ccc(F)cc2c1N[C@@H](CSc1ccccc1)CC(=O)N(C)C | 10 µg/mL (≈ 17.7 µM) | 1 µg/mL (≈ 1.77 µM) | > 95% | 5 µg/mL (≈ 8.84 µM) | > 62.5 µg/mL
17 | CN(C)C(=O)C[C@H](CSc1ccccc1)Nc1c(C(=O)N/N=C/c2ccc(Br)s2)cnc2c(C(F)(F)F)cccc12 | > 100 µg/mL | 10 µg/mL (≈ 15 µM) | 90% | > 100 µg/mL | > 62.5 µg/mL
18 | CSc1ccccc1/C=N/NC(=O)c1cnc2ccc(F)cc2c1N[C@@H](CSc1ccccc1)CC(=O)N(C)C | > 100 µg/mL | > 100 µg/mL | 0% | > 100 µg/mL | 
19 | CN(C)C(=O)C[C@H](CSc1ccccc1)Nc1c(C(=O)N/N=C/c2ccc(OC(F)(F)F)cc2)cnc2ccc(F)cc12 | > 100 µg/mL | 2.5 µg/mL (≈ 4.07 µM) | 90% | 5 µg/mL (≈ 8.15 µM) | > 62.5 µg/mL
20 | COc1ccc(/C=N/NC(=O)c2cnc3ccc(F)cc3c2N[C@@H](CSc2ccccc2)CC(=O)N(C)C)c(F)c1 | > 100 µg/mL | 5 µg/mL (≈ 8.66 µM) | 0% | > 100 µg/mL | 
21 | CN(C)C(=O)C[C@H](CSc1ccccc1)Nc1c(C(=O)N/N=C/c2ccc(OC(F)(F)F)cc2)cnc2c(C(F)(F)F)cccc12 | > 100 µg/mL | 5 µg/mL (≈ 7.53 µM) | 90% | 5 µg/mL (≈ 7.53 µM) | > 62.5 µg/mL
22 | COc1ccc(/C=N/NC(=O)c2cnc3c(C(F)(F)F)cccc3c2N[C@@H](CSc2ccccc2)CC(=O)N(C)C)cc1O | > 100 µg/mL | 5 µg/mL (≈ 7.99 µM) | 90% | 10 µg/mL (≈ 16 µM) | > 62.5 µg/mL
23 | CN(C)C(=O)C[C@H](CSc1ccccc1)Nc1c(C(=O)N/N=C/c2cccc(OC(F)(F)C(F)F)c2)cnc2ccc(F)cc12 | 2.5 µg/mL (≈ 3.87 µM) | 0.625 µg/mL (≈ 0.968 µM) | > 95% | 1 µg/mL (≈ 1.55 µM) | > 62.5 µg/mL
24 | CSCC/C=N/NC(=O)c1cnc2c(C(F)(F)F)cccc2c1N[C@@H](CSc1ccccc1)CC(=O)N(C)C | > 100 µg/mL | 10 µg/mL (≈ 17.3 µM) | 90% | > 100 µg/mL | 
25 | CO[C@H]1/C=C/O[C@@]2(C)Oc3c(C)c(O)c4c(O)c(c(/C=N/N5CCN(C)CC5)c(O)c4c3C2=O)NC(=O)/C(C)=C\C=C\[C@H](C)[C@H](O)[C@@H](C)[C@@H](O)[C@@H](C)[C@H](OC(C)=O)[C@@H]1C [RIFAMPIN] | 1.5 µg/mL (≈ 1.82 µM) | 0.5 µg/mL (≈ 0.608 µM) | > 95% | 1.5 µg/mL (≈ 1.82 µM) | > 62.5 µg/mL
26 | CN(C)C(=O)C[C@H](CSc1ccccc1)Nc1c(C(=O)N/N=C/c2ccc(F)cc2)cnc2ccc(F)cc12 | 10 µg/mL (≈ 18.3 µM) | 1 µg/mL (≈ 1.83 µM) | 95% | 5 µg/mL (≈ 9.13 µM) | > 62.5 µg/mL
27 | CN(C)C(=O)C[C@H](CSc1ccccc1)Nc1c(C(=O)N/N=C/c2ccccc2F)cnc2c(C(F)(F)F)cccc12 | 5 µg/mL (≈ 8.37 µM) | 2.5 µg/mL (≈ 4.18 µM) | 90% | > 100 µg/mL | > 62.5 µg/mL
28 | CN(C)C(=O)C[C@H](CSc1ccccc1)Nc1c(C(=O)N/N=C/c2ccccc2F)cnc2ccc(F)cc12 | 10 µg/mL (≈ 18.3 µM) | 1 µg/mL (≈ 1.83 µM) | > 95% | 5 µg/mL (≈ 9.13 µM) | > 62.5 µg/mL
